# GSK3 alpha inh – human GSK-3 alpha kinase inhibition; 320,000 tested, 0.1% active; AID 2650; ADP-Glo luminescence, 60 min; P49840; inhibition, % at 10 µM;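 active = more than half of replicates show inhibition above 20%; inconclusive = some but at most half of replicates above 20% inhibition; inactive = no replicate shows inhibition above 20%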;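 note: GST-tagged GSK-3 alpha with peptide substrate and 25 µM ATP; 0% = DMSO neutral wells and 100% = GW8510 positive control wells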
# STK33 kinase inh – inhibitors of human STK33 kinase; inhibition, % at 10 µM; purified STK33, MBP phosphorylation, ADP-Glo luminescence; 320,000 tested, 0.073% active; Q9BYT3;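 active = inhibition at or above 25%, using the most active replicate where run in duplicate; inactive = inhibition below 25%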
# GSK3B inh – inhibitors of human GSK3beta kinase; GST-GSK3beta kinase, ADP-Glo luminescence, 60 min; stronger effect = lower value; activity score (negative = inhibition), % at 10 µM; 300,000 tested, 0.038% active;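 active = more than half of replicate wells score below -50%, meaning over 50% inhibition versus plate controls; inconclusive = some replicates but at most half score below -50%; inactive = no replicate scores below -50%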;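 note: 0% = median DMSO wells and -100% = median GW8510 positive control wells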
#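 Test system – GST-tagged human GSK3beta kinase, cell-free · Incubation – 60 min enzyme reaction, room temperature · Signal – ADP-Glo luminescence · Also added – peptide substrate and ATP at 25 µM · Controls – DMSO neutral wells and GW8510 at 20 µM as positive · Buffer or medium – Tris/MgCl2 kinase buffer · Measure – Luminescence-derived activity versus plate DMSO and GW8510 wells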
# CDK5 inh – inhibitors of human CDK5/p35 kinase; inhibition, % at 10 µM; Recombinant CDK5/p35, ADP-Glo luminescence, 60 min; Q00535+Q15078; 330,000 tested, 0.01% active;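 active = highest replicate inhibition of at least 50% and at least 75% of replicates reaching 50%; inconclusive = only one of the two criteria met; inactive = both criteria failed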;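 note: plate controls were DMSO neutral control for no effect and GW8510 at 10 µM for full effect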
# Target sequence (Q00535 whole entry, looked up): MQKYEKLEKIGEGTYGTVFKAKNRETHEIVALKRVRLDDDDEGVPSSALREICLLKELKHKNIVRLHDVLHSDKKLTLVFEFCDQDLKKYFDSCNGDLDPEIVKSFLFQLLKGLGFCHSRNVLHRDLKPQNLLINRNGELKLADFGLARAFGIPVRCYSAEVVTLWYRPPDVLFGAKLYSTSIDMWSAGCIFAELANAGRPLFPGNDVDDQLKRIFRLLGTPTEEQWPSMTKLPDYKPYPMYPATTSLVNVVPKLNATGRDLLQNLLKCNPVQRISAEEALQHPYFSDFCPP
# Target sequence (Q15078 whole entry, looked up): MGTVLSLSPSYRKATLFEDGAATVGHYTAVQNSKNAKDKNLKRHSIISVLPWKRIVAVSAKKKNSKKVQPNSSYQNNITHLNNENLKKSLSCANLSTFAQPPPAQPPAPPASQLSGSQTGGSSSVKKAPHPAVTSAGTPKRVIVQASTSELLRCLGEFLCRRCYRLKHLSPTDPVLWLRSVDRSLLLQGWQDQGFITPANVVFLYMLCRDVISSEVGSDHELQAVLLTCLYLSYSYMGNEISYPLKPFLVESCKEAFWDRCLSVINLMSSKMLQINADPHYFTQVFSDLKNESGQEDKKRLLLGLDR
# GSIS activator – primary screen for activators of insulin secretion dependent on glucose, INS-1E cells, GLuc reporter luminescence; INS-1E GLuc reporter insulin secretion, 2-3 h; activation, % at 16.6 µM; 370,000 tested, 0.61% active; AID 743287;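 active = lowest replicate activation of at least 40%, so every replicate reaches that level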;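 note: 0% = median of neutral control wells and 100% = median of IBMX positive control wells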
# HIV Env fusion – inhibitors of HIV Env-mediated cell fusion. HeLa-JRFL Env/CEM21 cell fusion, luciferase. inhibition, % at 12.3 µM. 360,000 tested, 1.1% active. AID 651610;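 active = mean replicate inhibition score of at least 50 and every replicate individually at or above 50; inconclusive = only one of the two criteria met; inactive = mean below 50 and not all replicates reaching 50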;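 note: 0% = plate neutral controls and 100% = maraviroc near 300 nM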
# * hit, by the source's call; ? = inconclusive; nt = no result shown; [ ] = dose if it differs, or a comment. An excerpt weighted towards active compounds, which were near 1.4% of everything screened.
SMILES,GSK3 alpha inh,STK33 kinase inh,GSK3B inh,CDK5 inh,GSIS activator,HIV Env fusion
CCC1CCCCN1S(=O)(=O)c1ccc(NC(=O)c2nc(S(C)(=O)=O)ncc2Cl)cc1 (configuration not stated),nt,1.8,2.1,-2.6,71.6*,-0.1
C[C@H]1CN([C@@H](C)CO)C(=O)c2cccc(N(C)C)c2O[C@H]1CN(C)C(=O)NC1CCCCC1,nt,nt,nt,nt,-2.4,12.9[16.7 µM]
NC(N)=N/N=C/c1ccccc1,-2.4,-0.5,-4.4,0.7,nt,0.8
CN(Cc1ccccc1C#N)S(=O)(=O)c1cccs1,0.5,0.0,-0.2,0.8,-0.5,12.9
CCC(=O)Nc1ccc(NC(=S)NC(=O)c2oc3ccccc3c2C)cc1,-3.1,0.2,3.1,-5.7,60.3*,nt
COc1ccc(NC(=O)c2cc3n(n2)C(C(F)(F)F)CC(c2ccc4c(c2)OCO4)N3)cc1OC (configuration not stated),-1.6,-0.6,nt,-1.3,nt,nt
CCC(C(=O)Nc1ccc2[nH]ncc2c1)c1ccccc1 (configuration not stated),12.1,26.0*,1.9,4.4,10.9,8.9
COc1ccccc1NC(=O)N[C@@H]1CC[C@@H](CCn2cc(-c3ccccc3)nn2)O[C@H]1CO,nt,nt,nt,nt,-11.9,14.6[16.7 µM]
C[C@H]1CCCCO[C@@H](CN(C)Cc2ccc(C(F)(F)F)cc2)[C@@H](C)CN([C@@H](C)CO)C(=O)c2cc(NS(C)(=O)=O)ccc2O1,nt,nt,nt,nt,-2.3,55.3*[16.7 µM]
CC(=O)c1ccc(N2CCN(S(=O)(=O)c3ccc(-c4cc(C)no4)s3)CC2)cc1,3.4,1.4,-5.5,-0.8,-1.9,-14.4
O=P(NC1CCCCC1)(c1ccccc1)c1ccccc1,nt,nt,nt,-0.2,16.5,-7.4
COc1ccccc1C(=O)NC(=S)Nc1ccc2[nH]c(=O)[nH]c2c1,-1.5,0.2,-0.7,-1.0,44.5*,-0.9
Cc1nn(S(=O)(=O)c2cccs2)c(C)c1Sc1ccc([N+](=O)[O-])cc1,0.9,-2.0,-2.8,0.7,3.8,97.4*
C[C@H]1CN([C@@H](C)CO)C(=O)c2cc(NC(=O)Nc3ccc4c(c3)OCO4)ccc2O[C@H]1CN(C)S(=O)(=O)c1cccs1,nt,nt,nt,nt,-5.6,57.2*[16.7 µM]
COc1ccc2c3c([nH]c2c1)[C@H](CO)NCC31CN(S(=O)(=O)c2ccccc2)C1,nt,nt,nt,nt,6.7,nt
COc1ccc(CC(=O)Nc2cc(Cl)ccc2C(=O)O)cc1,-0.8,1.4,4.5,0.2,2.7,-1.6
CCNC(=O)C[C@H]1CC[C@@H]2[C@@H](COc3ccc(NC(=O)c4ccccc4Cl)cc3C(=O)N2C)O1,nt,nt,nt,nt,1.1,-15.0[16.7 µM]
C[C@H]1CN([C@@H](C)CO)C(=O)c2cc(-c3cccc(F)c3)cnc2O[C@@H]1CN(C)Cc1cccc(F)c1,nt,nt,nt,nt,-14.5,19.8[16.7 µM]
CC(NC(=O)C1CCCN1S(=O)(=O)c1ccc2c(c1)n(C)c(=O)c(=O)n2C)c1ccccc1 (configuration not stated),0.9,-0.4,-1.6,-0.2,54.0*,3.6
O=C(c1cccc(-c2cncc3nccn23)c1)N1CCOCC1,nt,nt,nt,nt,2.1,3.2
COc1ccc(CCNC(=O)Cc2ccccc2)cc1OC,-0.4,-1.6,1.3,0.2,29.6,-0.7
COc1ccc(CCNC(=O)C2CCN(Cc3nc(-c4ccccc4C)oc3C)CC2)cc1OC,1.1,-0.6,-0.6,0.5,nt,56.8*
COC(=O)c1cc2ccccc2c([N+](=O)[O-])c1O,nt,nt,nt,0.6,55.2*,-1.7
CCNC(=O)C[C@H]1CC[C@H]2[C@@H](COC[C@@H](O)CN2Cc2ccc(Cl)c(Cl)c2)O1,nt,nt,nt,nt,0.7,nt
CC(=O)Nc1ccc(-c2ccnc3c2CC(C)(C(=O)Nc2cccc(OC(F)(F)F)c2)O3)cc1 (configuration not stated),nt,nt,nt,nt,69.3*,-36.1
SMILES,GSK3 alpha inh,STK33 kinase inh,GSK3B inh,CDK5 inh,GSIS activator,HIV Env fusion
Cc1ccccc1NC(=S)NNc1ncc(C(F)(F)F)cc1Cl,-1.4,3.2,1.3,0.2,nt,-3.6
O=C(c1ccccc1)N1CCCc2ccccc21,0.7,-1.2,3.1,-0.2,27.4,nt
COc1ccc(/C=C2\CCc3ccccc3C2=O)cc1Cn1cccn1,0.5,-0.2,2.4,0.6,nt,65.3*
CC(=O)Nc1ccc(-c2ccnc3c2CC(C)(C(=O)Nc2cccc(C(F)(F)F)c2)O3)cc1 (configuration not stated),nt,nt,nt,nt,-32.5,-12.7
C[C@@H]1CN([C@@H](C)CO)C(=O)Cc2cc(NS(=O)(=O)c3cn(C)cn3)ccc2O[C@@H]1CN(C)S(C)(=O)=O,nt,nt,nt,nt,6.6,-25.6[16.7 µM]
NNc1nc(-c2ccccc2)c2ccccc2n1,-0.9,0.9,-0.1,0.6,44.2*,-11.4
CN(C)CCCN(C(=O)CCOc1ccccc1)c1nc2c(F)cccc2s1,nt,nt,-0.5,-0.2,98.9*,12.7
C[C@@H]1CN([C@H](C)CO)C(=O)c2cc(-c3cccc(F)c3)cnc2O[C@@H]1CN(C)C(=O)C1CCCCC1,nt,nt,nt,nt,3.0,3.1[16.7 µM]
Cc1ccc(C(O)(c2ccccc2)c2ccccc2C(C)N(C)C)c(C)c1 (configuration not stated),-1.4,-0.3,5.3,5.2,2.0,79.1*
COC(=O)N1[C@H](C)C=C[C@]1(Cc1ccccc1)C(=O)NCCCNc1ncc(C(F)(F)F)cc1Cl,-1.1,-0.4,-2.5,-2.0,nt,103.3*
C[C@@H]1CCCCO[C@H](CN(C)C)[C@H](C)CN([C@@H](C)CO)C(=O)c2cc(NC(=O)NC3CCCCC3)ccc2O1,nt,nt,nt,nt,-5.8,-1.5[16.7 µM]
C[C@H](CO)N1C[C@H](C)[C@H](CN(C)Cc2ccc3c(c2)OCO3)OCCCC[C@H](C)Oc2ccc(NC(=O)Nc3ccc(C(F)(F)F)cc3)cc2C1=O,nt,nt,nt,nt,4.4,60.6*[16.7 µM]
C[C@H](CO)N1C[C@H](C)[C@H](CN(C)CC2CC2)Oc2c(NC(=O)Nc3ccccc3)cccc2C1=O,nt,nt,nt,nt,0.7,nt
CN1C(=O)c2cc(NC(=O)Nc3ccccc3F)ccc2OC[C@H]2O[C@@H](CC(=O)O)CC[C@@H]21,nt,nt,nt,nt,19.2,9.8[16.7 µM]
COc1ccc(CCNC(=O)[C@@H]2c3ccccc3C(=O)N(CC34CC5CC(CC(C5)C3)C4)[C@H]2c2ccc(CO)cc2)cc1,nt,nt,nt,nt,nt,40.1[16.7 µM]
Cc1nc2c(-c3ccc(F)cc3)cnn2c2c1CCC2,1.4,-0.7,-3.5,1.1,43.6*,-37.0

# Screening data from PubChem BioAssay.
